Legend:
Striatum [1] = experiment: Drug uptake in Sprague-Dawley rat striatum assessed per cm'3 at 37 MBq, iv after 15 mins; format: ADME, organism-based; conditions: in vivo, 0.25 h
Procedure, shortened: (§1)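 Baseline small-animal PET in one male Sprague–Dawley rat: 37 MBq (1 mCi) tracer injected, and full dynamic acquisition started at injection and ran 60 min. Images were reconstructed and coregistered with MRI. Striatal uptake was given as %ID per cm³ for the 15, 30 and 60 min time-frames.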

Striatum [2] = experiment: Drug uptake in Sprague-Dawley rat striatum assessed per cm'3 at 37 MBq, iv after 30 mins; format: ADME, organism-based; conditions: in vivo, 0.5 h; procedure, shortened: as §1
Striatum [3] = experiment: Drug uptake in Sprague-Dawley rat striatum assessed per cm'3 at 37 MBq, iv after 60 mins; format: ADME, organism-based; conditions: in vivo, 1 h; procedure, shortened: as §1
[4] = Ratio of drug uptake in striatum to cerebellum of Sprague-Dawley rat at 37 MBq, iv after 15 mins; format: ADME, organism-based; conditions: in vivo, 0.25 h
Procedure, shortened: (§2)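 Male Sprague–Dawley rat, baseline small-animal PET. Tracer given at 37 MBq (1 mCi), specific activity 67 GBq/µmol. Full dynamic scan for 60 min, acquisition starting with tracer injection. Read-out is the striatum/cerebellum radioactivity-concentration ratio, taken at the 15, 30 and 60 min time frames.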

[5] = Ratio of drug uptake in striatum to cerebellum of Sprague-Dawley rat at 37 MBq, iv after 30 mins; format: ADME, organism-based; conditions: in vivo, 0.5 h; procedure, shortened: as §2
[6] = Ratio of drug uptake in striatum to cerebellum of Sprague-Dawley rat at 37 MBq, iv after 60 mins; format: ADME, organism-based; conditions: in vivo, 1 h; procedure, shortened: as §2
Striatum [7] = experiment: Drug uptake in Sprague-Dawley rat striatum assessed per cm'3 at 37 MBq, iv treated 45 mins after DAT inhibitor GBR-12909 challenge measured after 15 mins; format: ADME, organism-based; conditions: in vivo, 0.25 h
Procedure, shortened: (§3)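 This was the same rat after its baseline scan. It was pretreated with 1.5 mg/kg GBR12909 45 min before a second 37 MBq tracer injection, and dynamic PET acquisition ran 60 min from injection. Striatal uptake was given as %ID per cm³ for the 15, 30 and 60 min time-frames.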

Striatum [8] = experiment: Drug uptake in Sprague-Dawley rat striatum assessed per cm'3 at 37 MBq, iv treated 45 mins after DAT inhibitor GBR-12909 challenge measured after 30 mins; format: ADME, organism-based; conditions: in vivo, 0.5 h; procedure, shortened: as §3
Striatum [9] = experiment: Drug uptake in Sprague-Dawley rat striatum assessed per cm'3 at 37 MBq, iv treated 45 mins after DAT inhibitor GBR-12909 challenge measured after 60 mins; format: ADME, organism-based; conditions: in vivo, 1 h; procedure, shortened: as §3
[10] = Ratio of drug uptake in striatum to cerebellum of Sprague-Dawley rat at 37 MBq, iv treated 45 mins after DAT inhibitor GBR-12909 challenge measured after 15 mins; format: ADME, organism-based; conditions: in vivo, 0.25 h
Procedure, shortened: (§4)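 Same male Sprague–Dawley rat, rescanned after baseline. GBR12909 1.5 mg/kg given 45 min before a second 37 MBq tracer dose. Dynamic acquisition for 60 min, started at injection. Read-out is the striatum/cerebellum radioactivity-concentration ratio at the 15, 30 and 60 min time frames.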

[11] = Ratio of drug uptake in striatum to cerebellum of Sprague-Dawley rat at 37 MBq, iv treated 45 mins after DAT inhibitor GBR-12909 challenge measured after 30 mins; format: ADME, organism-based; conditions: in vivo, 0.5 h; procedure, shortened: as §4
[12] = Ratio of drug uptake in striatum to cerebellum of Sprague-Dawley rat at 37 MBq, iv treated 45 mins after DAT inhibitor GBR-12909 challenge measured after 60 mins; format: ADME, organism-based; conditions: in vivo, 1 h; procedure, shortened: as §4
Striatum [13] = experiment: Drug uptake in Sprague-Dawley rat striatum assessed as reduction of striatal binding potential at 37 MBq, iv treated 45 mins after DAT inhibitor GBR-12909 challenge measured after 15 mins; format: ADME, organism-based; design: scale not given: the % may be the effect or the level left; conditions: in vivo, 0.25 h
Procedure, shortened: (§5)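 The same animal then received 1.5 mg/kg GBR12909 45 min before a second 37 MBq dose, followed by another 60 min scan. Striatal binding potential was read for the 15, 30 and 60 min time-frames, and the reduction was expressed in %.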

Striatum [14] = experiment: Drug uptake in Sprague-Dawley rat striatum assessed as reduction of striatal binding potential at 37 MBq, iv treated 45 mins after DAT inhibitor GBR-12909 challenge measured after 30 mins; format: ADME, organism-based; design: scale not given: the % may be the effect or the level left; conditions: in vivo, 0.5 h; procedure, shortened: as §5
Striatum [15] = experiment: Drug uptake in Sprague-Dawley rat striatum assessed as reduction of striatal binding potential at 37 MBq, iv treated 45 mins after DAT inhibitor GBR-12909 challenge measured after 60 mins; format: ADME, organism-based; design: scale not given: the % may be the effect or the level left; conditions: in vivo, 1 h; procedure, shortened: as §5
Striatum [16] = experiment: Drug uptake in Sprague-Dawley rat striatum assessed per cm'3 at 37 MBq, iv after 4 mins; format: ADME, organism-based; conditions: in vivo
[17] = target: Sodium-dependent dopamine transporter (Homo sapiens, UniProt Q01959); experiment: Inhibition of human dopamine transporter
Sequence of Sodium-dependent dopamine transporter (Q01959 whole entry): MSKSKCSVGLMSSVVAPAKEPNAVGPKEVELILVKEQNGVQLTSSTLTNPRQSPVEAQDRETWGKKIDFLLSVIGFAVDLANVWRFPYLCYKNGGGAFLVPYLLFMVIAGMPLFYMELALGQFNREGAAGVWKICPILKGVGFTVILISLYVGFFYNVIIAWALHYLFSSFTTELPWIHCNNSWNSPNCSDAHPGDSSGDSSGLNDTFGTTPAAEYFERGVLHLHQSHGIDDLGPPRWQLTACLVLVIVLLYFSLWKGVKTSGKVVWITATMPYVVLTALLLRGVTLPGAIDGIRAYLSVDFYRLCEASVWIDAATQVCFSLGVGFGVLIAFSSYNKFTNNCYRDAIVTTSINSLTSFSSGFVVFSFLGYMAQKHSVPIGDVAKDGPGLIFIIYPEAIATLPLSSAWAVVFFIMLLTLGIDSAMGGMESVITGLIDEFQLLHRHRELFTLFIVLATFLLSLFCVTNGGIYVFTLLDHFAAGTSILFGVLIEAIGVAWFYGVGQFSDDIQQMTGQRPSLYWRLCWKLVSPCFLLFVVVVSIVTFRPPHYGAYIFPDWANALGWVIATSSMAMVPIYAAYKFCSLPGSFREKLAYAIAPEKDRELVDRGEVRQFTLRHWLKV

SMILES	Activity (Striatum [1]) [%ID]	Activity (Striatum [2]) [%ID]	Activity (Striatum [3]) [%ID]	Ratio [4]	Ratio [5]	Ratio [6]	Activity (Striatum [7]) [%ID]	Activity (Striatum [8]) [%ID]	Activity (Striatum [9]) [%ID]	Ratio [10]	Ratio [11]	Ratio [12]	Activity (Striatum [13]) [%]	Activity (Striatum [14]) [%]	Activity (Striatum [15]) [%]	Drug uptake (Striatum [16]) [%]	IC50 [17] [nM]
Cc1ccc([C@H]2C[C@@H]3CC[C@H]([C@H]2C(=O)O[11CH3])N3CC#CCF)cc1	2	2.1	2.1	2.4	3.6	5	2.1	1.6	1.2	1.25	1.67	1.61	32	41	57	2.22	–
COC(=O)[C@H]1[C@@H](c2ccc(C)cc2)C[C@@H]2CC[C@H]1N2CC#CCF	–	–	–	–	–	–	–	–	–	–	–	–	–	–	–	–	3
